Assay outcomes (PubChem)
CAL PDZ FP-1 = untagged CAL PDZ binding inhibitors, primary screen, biochemical, fluorescence polarization, HTS; Golgi-associated PDZ and coiled-coil motif-containing protein (Homo sapiens), Q9HD26; purified CAL PDZ, TMR-peptide fluorescence polarization, 1 h; inhibition, % at 24.9 µM; hit rate 0.92% among 300,000; AID 602252, 2012;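 active = mean inhibition of at least 30% with at least half of replicates also reaching 30%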;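 note: 0% = DMSO neutral control and 100% = excess unlabeled competitor peptide PRC23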
Rce1 inhib = yeast Rce1p protease inhibitors, primary screen, biochemical, fluorescence, cell-free homogeneous. CAAX prenyl protease 2 (Saccharomyces cerevisiae (strain ATCC 204508 / S288c)), Q03530. hit rate 0.27% among 290,000. yeast membranes, quenched prenylated peptide cleavage fluorescence. calls only. AID 2563, 2010;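 active = fall in fluorescence gain of 50% or more versus controls, with final raw signal at or below 3038400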;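 note: plate controls were neutral control wells for no effect and wells lacking membranes for full effect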
Target sequence (Q03530 whole entry, looked up): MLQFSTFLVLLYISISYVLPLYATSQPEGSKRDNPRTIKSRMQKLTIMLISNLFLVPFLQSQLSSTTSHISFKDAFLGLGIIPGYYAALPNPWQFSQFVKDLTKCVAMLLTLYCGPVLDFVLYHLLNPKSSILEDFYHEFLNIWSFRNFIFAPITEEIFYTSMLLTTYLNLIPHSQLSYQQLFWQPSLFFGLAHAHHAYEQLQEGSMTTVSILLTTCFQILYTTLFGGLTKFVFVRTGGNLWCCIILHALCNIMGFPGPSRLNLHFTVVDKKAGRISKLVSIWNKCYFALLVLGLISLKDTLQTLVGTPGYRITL
CAL PDZ FP-2 = CAL PDZ peptide-binding inhibitors, primary screen, biochemical, fluorescence polarization, Cer-tagged CAL PDZ, HTS; Golgi-associated PDZ and coiled-coil motif-containing protein (Homo sapiens), Q9HD26; purified CAL PDZ, TMR-peptide fluorescence polarization, 1 h; inhibition, % at 20 µM; hit rate 0.02% among 330,000; AID 504414, 2011;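 active = highest replicate inhibition of at least 40%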;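 note: plate controls were DMSO neutral control wells for no effect and unlabeled competitor peptide control wells for full effect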
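material = purified tagged CAL PDZ domain construct (CerCALP) | buffer or medium = sodium phosphate/NaCl buffer pH 7.4 with TCEP, IgG, Thesit | reagent = TMR-labelled reporter peptide T*-PRC34 bound in PDZ groove | incubation = 1 h room-temperature incubation prior to read | measured by = fluorescence polarization (mP) | evaluation = percent inhibition from loss of millipolarization | control set = unlabelled peptide and DMSO controls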
AI-2 QS mod = Vibrio harveyi AI-2 quorum sensing modulators, primary screen, JMH597 strain, luminescence/OD600 ratio. hit rate 0.4% among 300,000. AID 2094, 2009. Vibrio harveyi JMH597 AI-2 luminescence/OD600 ratio, 9 h; stronger effect = lower value; strain lacks LuxN and CqsS sensors; 0 = neutral-control median. activity change, % at 7.5 µM; in the data active = activity change below about -75%, passing the limit was not always enough;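 note: luminescence divided by OD600 gain over 9 h not by final OD600 alone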
ARNT-TACC3 inh = disruptors of ARNT/TACC3 protein interaction, primary screen, biochemical, AlphaScreen, single concentration; inhibition, % at 9.99 µM; AlphaScreen His-ARNT PAS-B/GST-TACC3 binding, luminescence; TACC3 fragment carries E629A point mutation; hit rate 0.66% among 390,000;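 active = mean inhibition of replicates at least 50% and at least half of replicates each reaching 50%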;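 note: 0% = complete ARNT plus TACC3 wells and 100% = ARNT alone without TACC3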
ARNT Alpha ctr = AlphaScreen signal interference compounds, dose response, artefact control for ARNT-TACC3 interaction inhibitor project, biochemical, luminescence, cherry-pick. shares compounds with ARNT-TACC3 inh. His-ARNT PASB-GST AlphaScreen artifact counter-screen. AC50, µM (highest dose often 68 µM), without a hit: at the highest dose activity change, negative = signal decrease. hit rate 50% among 1,200;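 active = every separate test run was called active for a drop in luminescence, with AC50 within twice the top valid dose, actives reach about 71 µM in these data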
An asterisk follows results filed as active; [ ] = remark or other dose. Shown are actives, neighbours in structure and some others; about 1.7% of the full set was active somewhere.

How did CCN(CCO)c1nc(SC)nc2c1sc1nc(-c3ccco3)c3c(c12)CCC3 do in these assays?
CAL PDZ FP-1: -5; Rce1 inhib: inactive; CAL PDZ FP-2: -3; AI-2 QS mod: 15; ARNT-TACC3 inh: 20

Results for Cc1ccc(/C=C2\SC(=S)N(CCC(=O)NNS(=O)(=O)c3ccc(C)cc3)C2=O)cc1 ?
CAL PDZ FP-1: 0; Rce1 inhib: inactive; CAL PDZ FP-2: 0; AI-2 QS mod: 30; ARNT-TACC3 inh: -1

What do the screens show for `C[C@H]1CN([C@@H](C)CO)C(=O)c2cccc(NC(=O)Nc3cccc4ccccc34)c2O[C@@H]1CN(C)S(=O)(=O)c1ccc(Cl)cc1`?
ARNT-TACC3 inh: 53*; ARNT Alpha ctr: 25µM*

How did O=C(Cn1cncn1)N/N=C/c1cc([N+](=O)[O-])ccc1O do in these assays?
CAL PDZ FP-1: -2; Rce1 inhib: inactive; CAL PDZ FP-2: -1; AI-2 QS mod: 25; ARNT-TACC3 inh: 64*; ARNT Alpha ctr: 28µM*

What do the screens show for `COc1ccc(C2C(C#N)=C(N)Oc3n[nH]c(-c4ccccn4)c32)c(OC)c1OC` (centres undefined)?
CAL PDZ FP-1: -4; Rce1 inhib: inactive; CAL PDZ FP-2: 0; AI-2 QS mod: 29; ARNT-TACC3 inh: 60*; ARNT Alpha ctr: -20%

Results for COc1ccc(CN(C)C[C@@H]2Oc3ccc(NC(=O)Cn4cnnn4)cc3C(=O)N([C@@H](C)CO)C[C@H]2C)cc1 ?
ARNT-TACC3 inh: 54*; ARNT Alpha ctr: -4%[42 µM]

What do the screens show for `Cc1[nH]n(-c2ccccc2)c(=O)c1C(c1ccc(O)c([N+](=O)[O-])c1)c1c(C)[nH]n(-c2ccccc2)c1=O`?
CAL PDZ FP-1: -1; Rce1 inhib: inactive; CAL PDZ FP-2: 1; AI-2 QS mod: 55; ARNT-TACC3 inh: 10*; ARNT Alpha ctr: -9%

What do the screens show for `CNCc1cn2cc(Cl)ccc2n1`?
CAL PDZ FP-1: 0; Rce1 inhib: inactive; CAL PDZ FP-2: 0; AI-2 QS mod: 41; ARNT-TACC3 inh: 67*; ARNT Alpha ctr: -8%

What do the screens show for `CCN(C(=O)COc1cccc2cccnc12)C1CCS(=O)(=O)C1` (centres undefined)?
CAL PDZ FP-1: 1; Rce1 inhib: inactive; CAL PDZ FP-2: -3; AI-2 QS mod: 8; ARNT-TACC3 inh: 53*; ARNT Alpha ctr: -11%

What do the screens show for `CC(=O)Nc1cccc(NC(=O)CSc2ccc(-c3ccccn3)nn2)c1`?
CAL PDZ FP-1: 2; Rce1 inhib: inactive; CAL PDZ FP-2: -2; AI-2 QS mod: 20; ARNT-TACC3 inh: 58*; ARNT Alpha ctr: 14µM*

Results for Cc1cccc(C(C)C)c1NC(=O)COC(=O)COc1ccc2c(C)cc(=O)oc2c1 ?
CAL PDZ FP-1: 2; Rce1 inhib: inactive; CAL PDZ FP-2: -1; AI-2 QS mod: 29; ARNT-TACC3 inh: -7

What do the screens show for `Cc1[nH]n(-c2ccccc2)c(=O)c1/C=N/NC(=O)COc1ccccc1[N+](=O)[O-]`?
CAL PDZ FP-1: -1; Rce1 inhib: inactive; CAL PDZ FP-2: -1; AI-2 QS mod: 26; ARNT-TACC3 inh: 59*; ARNT Alpha ctr: -26%

How did CCCN(C)C[C@@H]1Oc2ncc(C#CCC(C)C)cc2C(=O)N([C@@H](C)CO)C[C@H]1C do in these assays?
ARNT-TACC3 inh: 37*; ARNT Alpha ctr: -20%[42 µM]

Results for CC(C)(C)CCNC(=O)c1cc(-c2ccccc2)on1 ?
ARNT Alpha ctr: 68µM*

How did c1ccc(-c2nnc(Nc3nc(-c4ccccn4)nnc3-c3ccccc3)s2)cc1 do in these assays?
ARNT Alpha ctr: 4.1µM*

Results for Cc1cccc(CCN2CCN=C2Nc2ccccc2)c1 ?
CAL PDZ FP-1: 1; CAL PDZ FP-2: -2; ARNT-TACC3 inh: 0

How did O=C(Nc1ccccc1C(F)(F)F)c1ncn[nH]1 do in these assays?
CAL PDZ FP-1: -1; Rce1 inhib: inactive; CAL PDZ FP-2: -3; AI-2 QS mod: -4; ARNT-TACC3 inh: 59*; ARNT Alpha ctr: -28%

How did COc1ccc(C2CC(=O)Oc3c(C(CCN4CCCCC4)c4ccc(N(C)C)cc4)c(OC)cc(OC)c32)cc1 (centres undefined) do in these assays?
CAL PDZ FP-1: -2; Rce1 inhib: inactive; CAL PDZ FP-2: 0; AI-2 QS mod: 12; ARNT-TACC3 inh: 39*; ARNT Alpha ctr: 17µM*

How did COC(=O)N/N=C/c1ccc(-c2ccccc2Cl)o1 do in these assays?
Rce1 inhib: inactive; CAL PDZ FP-2: -2; AI-2 QS mod: 10; ARNT-TACC3 inh: -5

What do the screens show for `O=C(C1=C[C@H](c2csc3ccccc23)C[C@H](OCCCCO)O1)N1CCN(Cc2ccc3c(c2)OCO3)CC1`?
CAL PDZ FP-1: -3; Rce1 inhib: inactive; CAL PDZ FP-2: -1; AI-2 QS mod: 1; ARNT-TACC3 inh: 3

Results for Cc1cc(NC(=O)CC(C)C)c(=O)n(Cc2c(F)cccc2Cl)c1 ?
CAL PDZ FP-1: -4; Rce1 inhib: inactive; AI-2 QS mod: 19; ARNT-TACC3 inh: 8

Results for CCOC(=O)CC(NC(=O)Cc1ccc(F)cc1)c1ccccc1Cl (centres undefined) ?
CAL PDZ FP-1: 0; Rce1 inhib: inactive; CAL PDZ FP-2: 0; AI-2 QS mod: 22; ARNT-TACC3 inh: 22*; ARNT Alpha ctr: -4%

How did c1ccc(Nc2nc(-c3ccccn3)cs2)cc1 do in these assays?
CAL PDZ FP-1: -3; Rce1 inhib: inactive; CAL PDZ FP-2: 0; AI-2 QS mod: 37; ARNT-TACC3 inh: 66*; ARNT Alpha ctr: 49µM*

Results for Cc1nc(N2CCN(c3ccccn3)CC2)c2c(C)c(C(=O)Nc3c(C)cc(Br)cc3C)sc2n1 ?
CAL PDZ FP-1: -3; Rce1 inhib: inactive; CAL PDZ FP-2: 0; AI-2 QS mod: -2; ARNT-TACC3 inh: 0

Results for Cc1cccc(CNC(=O)c2cc(-c3ccccc3)on2)c1 ?
ARNT Alpha ctr: 47µM*

What do the screens show for `COc1ccc(-c2cnc3c(c2)C(=O)N([C@H](C)CO)C[C@H](C)[C@H](CN(C)Cc2cccnc2)O3)cc1`?
ARNT-TACC3 inh: 104*; ARNT Alpha ctr: 4%[42 µM]

Results for O=C(NC1CCc2ccccc2C1)c1cc(-c2ccccc2)on1 (centres undefined) ?
ARNT Alpha ctr: -2%[38 µM]

What do the screens show for `COc1ccc(C(CCN)Cc2ccccc2)cc1` (centres undefined)?
CAL PDZ FP-1: -4; Rce1 inhib: inactive; CAL PDZ FP-2: -4; AI-2 QS mod: 20; ARNT-TACC3 inh: 3
